PMC8324087 (Angewandte Chemie (International ed. in English), 2021)
pIC50: −log10 of the molar value. Where two headings read alike, the source gives them in different places.

Key:
FGFR2 [1] = molecular target: T1, FGFR2 (Homo sapiens, UniProt P21802); assay: Immunoblot analysis of FGFR2 degradation in KATO III cells; type: cell-based
Method in brief: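 FGFR2-amplified KATO III cells exposed to test compound at 1 µM for 24h, across a concentration series for 6h, over a time course, or for 4h beside a negative-control analogue. For rescue, cells were pretreated 2h with BGJ398, a VHL ligand, bortezomib or MLN4924, then given test compound for 4h. Full-length FGFR2 was detected by immunoblot.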
Target sequence in this assay (P21802 430-767 limits assumed): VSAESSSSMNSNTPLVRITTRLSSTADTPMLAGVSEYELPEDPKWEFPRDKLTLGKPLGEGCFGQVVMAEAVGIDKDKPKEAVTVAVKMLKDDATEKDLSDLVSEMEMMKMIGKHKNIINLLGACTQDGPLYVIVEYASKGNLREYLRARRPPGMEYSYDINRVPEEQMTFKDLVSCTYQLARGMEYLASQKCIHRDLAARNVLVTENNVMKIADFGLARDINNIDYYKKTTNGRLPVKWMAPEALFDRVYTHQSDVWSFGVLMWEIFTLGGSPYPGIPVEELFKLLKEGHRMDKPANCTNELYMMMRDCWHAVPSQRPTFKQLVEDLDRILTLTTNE

FGFR2 [2] = molecular target: T1, FGFR2; assay: Z'-LYTE kinase assay; type: biochemical
Target sequence in this assay (P21802 22-821): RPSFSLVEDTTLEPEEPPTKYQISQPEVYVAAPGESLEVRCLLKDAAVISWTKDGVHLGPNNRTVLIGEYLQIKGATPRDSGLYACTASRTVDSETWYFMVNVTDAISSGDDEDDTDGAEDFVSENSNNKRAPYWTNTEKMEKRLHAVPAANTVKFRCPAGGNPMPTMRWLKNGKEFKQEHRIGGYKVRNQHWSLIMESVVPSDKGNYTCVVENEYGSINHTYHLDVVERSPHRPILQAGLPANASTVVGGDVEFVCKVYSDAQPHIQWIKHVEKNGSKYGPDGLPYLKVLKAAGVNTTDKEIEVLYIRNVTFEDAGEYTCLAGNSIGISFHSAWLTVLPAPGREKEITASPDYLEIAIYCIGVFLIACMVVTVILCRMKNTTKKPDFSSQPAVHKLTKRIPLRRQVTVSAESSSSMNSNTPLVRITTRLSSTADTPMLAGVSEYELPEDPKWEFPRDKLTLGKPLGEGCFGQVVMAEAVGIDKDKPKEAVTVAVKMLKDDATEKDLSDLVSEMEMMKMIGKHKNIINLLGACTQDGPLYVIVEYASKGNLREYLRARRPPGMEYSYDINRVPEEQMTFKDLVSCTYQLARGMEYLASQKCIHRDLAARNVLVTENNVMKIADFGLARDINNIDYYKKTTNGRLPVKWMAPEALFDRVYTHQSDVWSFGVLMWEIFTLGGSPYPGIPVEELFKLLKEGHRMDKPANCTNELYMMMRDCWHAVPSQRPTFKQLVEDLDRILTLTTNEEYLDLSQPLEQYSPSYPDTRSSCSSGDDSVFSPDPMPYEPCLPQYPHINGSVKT

ICC13–7 cells = assay: CellTiter-Glo anti-proliferation, ICC13–7 cells; type: cell-based; conditions: read-out: anti-proliferative IC50, FGFR2 fusion-positive ICC13–7 cells, 10d
Method in brief: (§1)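 Cell viability read by CellTiter-Glo after test compound exposure: 3d for CCLP-FP (CCLP-1 with ectopic FGFR2-PHGDH fusion) and CCLP1 (FGFR1 overexpression), 10d for ICC13–7 (endogenous FGFR2-OPTN fusion); anti-proliferative IC50 derived; mean ± SEM, n = 3.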

FGFR3 = FGFR3 (Homo sapiens, UniProt P22607); assay: Immunoblot analysis of FGFR3 in JHH7 cells; type: cell-based; conditions: 16h
Chain of FGFR3 (P22607 23-806): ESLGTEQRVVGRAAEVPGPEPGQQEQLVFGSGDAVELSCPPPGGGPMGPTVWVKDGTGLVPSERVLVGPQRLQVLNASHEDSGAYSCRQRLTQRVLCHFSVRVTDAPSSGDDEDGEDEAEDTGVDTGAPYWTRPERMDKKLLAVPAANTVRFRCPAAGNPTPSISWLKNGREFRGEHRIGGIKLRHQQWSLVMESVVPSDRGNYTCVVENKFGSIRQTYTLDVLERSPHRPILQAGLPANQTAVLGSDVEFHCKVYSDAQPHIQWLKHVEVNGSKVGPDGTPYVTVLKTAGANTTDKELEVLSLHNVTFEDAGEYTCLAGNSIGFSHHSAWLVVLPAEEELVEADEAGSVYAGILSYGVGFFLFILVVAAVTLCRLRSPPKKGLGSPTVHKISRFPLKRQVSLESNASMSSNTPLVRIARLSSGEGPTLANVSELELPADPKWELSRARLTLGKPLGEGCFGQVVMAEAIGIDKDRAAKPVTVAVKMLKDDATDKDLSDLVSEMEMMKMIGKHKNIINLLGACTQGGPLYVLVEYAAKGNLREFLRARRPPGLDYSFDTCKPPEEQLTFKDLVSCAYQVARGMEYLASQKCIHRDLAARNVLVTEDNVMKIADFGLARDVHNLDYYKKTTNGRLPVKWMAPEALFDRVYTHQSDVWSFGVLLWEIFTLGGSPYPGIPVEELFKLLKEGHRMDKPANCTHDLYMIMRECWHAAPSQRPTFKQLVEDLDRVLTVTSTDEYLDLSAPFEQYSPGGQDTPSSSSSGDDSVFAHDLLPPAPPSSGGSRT

FGFR1 = FGFR1 (Homo sapiens, UniProt P11362); assay: Immunoblot analysis of FGFR1 degradation in CCLP1 cells; type: cell-based
Chain of FGFR1 (P11362 22-822): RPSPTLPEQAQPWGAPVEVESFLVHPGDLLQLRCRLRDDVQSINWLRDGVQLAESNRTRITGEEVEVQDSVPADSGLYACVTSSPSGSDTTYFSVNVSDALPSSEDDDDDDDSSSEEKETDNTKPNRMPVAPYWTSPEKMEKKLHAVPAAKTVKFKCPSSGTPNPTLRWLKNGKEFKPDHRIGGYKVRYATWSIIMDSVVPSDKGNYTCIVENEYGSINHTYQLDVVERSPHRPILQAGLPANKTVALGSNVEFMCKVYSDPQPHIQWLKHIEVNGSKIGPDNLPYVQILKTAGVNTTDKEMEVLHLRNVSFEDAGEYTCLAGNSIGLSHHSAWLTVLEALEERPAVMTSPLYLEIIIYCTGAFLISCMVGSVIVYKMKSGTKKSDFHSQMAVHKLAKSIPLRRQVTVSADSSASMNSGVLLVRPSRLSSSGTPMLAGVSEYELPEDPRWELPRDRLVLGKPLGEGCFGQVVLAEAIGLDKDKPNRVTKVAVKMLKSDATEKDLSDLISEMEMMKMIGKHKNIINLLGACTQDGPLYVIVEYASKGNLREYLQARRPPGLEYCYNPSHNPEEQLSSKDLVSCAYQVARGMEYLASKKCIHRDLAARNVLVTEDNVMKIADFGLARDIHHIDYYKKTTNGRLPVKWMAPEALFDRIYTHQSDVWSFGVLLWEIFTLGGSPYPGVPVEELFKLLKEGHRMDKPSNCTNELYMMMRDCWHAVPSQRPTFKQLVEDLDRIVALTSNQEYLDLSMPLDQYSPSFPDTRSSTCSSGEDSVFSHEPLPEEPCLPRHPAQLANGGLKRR

all FGFR isoforms = assay: Biochemical inhibition of FGFR isoforms; conditions: Table S1
Method in brief: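 FGFR isoform IC50s measured by Z'-LYTE kinase assay, run as an outsourced service.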

FGFR2-OPTN fusion = FGFR2-OPTN fusion (Homo sapiens, UniProt P21802+Q96CV9); assay: Immunoblot analysis of FGFR2-OPTN fusion in ICC13–7 cells; type: cell-based; conditions: 100 nM and 1 µM, 24h
Chain of FGFR2-OPTN fusion (P21802 431-767 limits assumed, one chain of several): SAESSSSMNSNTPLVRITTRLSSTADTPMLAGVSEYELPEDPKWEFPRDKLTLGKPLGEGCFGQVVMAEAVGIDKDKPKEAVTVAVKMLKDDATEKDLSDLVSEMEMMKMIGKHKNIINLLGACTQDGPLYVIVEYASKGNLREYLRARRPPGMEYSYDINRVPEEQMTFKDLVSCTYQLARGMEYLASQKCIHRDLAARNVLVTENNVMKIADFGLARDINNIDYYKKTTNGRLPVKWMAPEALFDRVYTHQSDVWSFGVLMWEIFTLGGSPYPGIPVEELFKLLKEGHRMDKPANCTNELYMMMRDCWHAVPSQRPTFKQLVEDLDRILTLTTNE
Method in brief: (§2)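 Immunoblot for FGFR2 fusion protein after 24 h exposure to test compound. FGFR2-PHGDH fusion is ectopically expressed in CCLP-1 cells (CCLP-1-FP); FGFR2-OPTN is endogenous in ICC13–7 cells. Both fusions carry nearly the full FGFR2 coding sequence (extracellular, transmembrane and kinase domains) fused in-frame to dimerization-domain partners.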

[3] = system: phosphorylation of FRS2 or ERK; assay: Immunoblot of downstream FGFR2 signaling; type: cell-based; conditions: CCLP1-FP cells, 50 nM, 4 or 8 hours
Method in brief: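 CCLP1 cells ectopically expressing the FGFR2-PHGDH fusion were exposed to test compound at 50 nM for 4 or 8 hours. Lysates were immunoblotted for the fusion protein and for signaling markers.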

FGFR4 = FGFR4 (Homo sapiens, UniProt P22455); assay: Immunoblot analysis of FGFR4 in JHH7 cells; type: cell-based; conditions: 16h
Chain of FGFR4 (P22455 22-802): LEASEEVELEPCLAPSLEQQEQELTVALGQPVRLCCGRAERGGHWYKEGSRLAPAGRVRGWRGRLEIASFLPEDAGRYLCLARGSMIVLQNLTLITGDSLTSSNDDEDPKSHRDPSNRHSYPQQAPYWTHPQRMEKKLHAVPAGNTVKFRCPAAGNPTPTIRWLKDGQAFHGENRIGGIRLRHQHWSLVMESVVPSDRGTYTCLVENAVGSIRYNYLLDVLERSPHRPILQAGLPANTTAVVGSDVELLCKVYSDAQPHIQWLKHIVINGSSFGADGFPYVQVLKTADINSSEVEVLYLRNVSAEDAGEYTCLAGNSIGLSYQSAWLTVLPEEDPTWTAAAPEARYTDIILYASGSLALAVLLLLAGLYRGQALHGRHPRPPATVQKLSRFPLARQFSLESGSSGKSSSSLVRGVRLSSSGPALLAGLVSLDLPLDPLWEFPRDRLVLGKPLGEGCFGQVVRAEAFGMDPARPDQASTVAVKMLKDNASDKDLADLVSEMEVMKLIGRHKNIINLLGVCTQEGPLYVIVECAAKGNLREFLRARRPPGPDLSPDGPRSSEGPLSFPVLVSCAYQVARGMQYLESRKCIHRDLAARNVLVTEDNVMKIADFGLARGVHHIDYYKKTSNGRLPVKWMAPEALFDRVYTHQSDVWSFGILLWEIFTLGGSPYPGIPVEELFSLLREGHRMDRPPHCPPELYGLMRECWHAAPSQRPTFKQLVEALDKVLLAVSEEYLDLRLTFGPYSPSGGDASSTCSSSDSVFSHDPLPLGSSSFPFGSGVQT

Kelly cells = assay: Quantitative mass spectrometry-based proteomics in Kelly cells; type: cell-based; conditions: 5h treatment, 1 µM
Method in brief: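 Kelly cells, which express both FGFR1 and FGFR2, given test compound at 1 µM for 5h. Quantitative mass spectrometry-based proteomics gave relative abundance of proteins across the proteome.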

FGFR2-PHGDH fusion = FGFR2-PHGDH fusion (Homo sapiens, UniProt O43175+P21802); assay: Immunoblot analysis of FGFR2-PHGDH fusion in CCLP-1-FP cells; type: cell-based; conditions: 100 nM and 1 µM, 24h
Chain of FGFR2-PHGDH fusion (P21802 431-767 limits assumed, one chain of several): as the sequence (P21802 431-767 limits assumed, one chain of several) above
Method in brief: as §2

[4] = Pharmacokinetics study in mice; type: in vivo
Method in brief: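 Mice received a single dose of test compound by intravenous injection (1 mg/kg), intraperitoneal injection (3 mg/kg) or oral administration (10 mg/kg) for pharmacokinetic profiling.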

CCLP1 cells = assay: CellTiter-Glo anti-proliferation, CCLP1 cells; type: cell-based; conditions: read-out: anti-proliferative IC50, FGFR1 overexpressing CCLP1 cells, 3d
Method in brief: as §1

CCLP-FP cells = assay: CellTiter-Glo anti-proliferation, CCLP-FP cells; type: cell-based; conditions: read-out: anti-proliferative IC50, engineered FGFR2 fusion CCLP-FP cells, 3d
Method in brief: as §1

FGFR2-PHGDH = FGFR2-PHGDH (Homo sapiens, UniProt O43175+P21802); assay: In vivo pharmacodynamics, CCLP1-FGFR2-PHGDH xenograft model; set-up: species or system mice; conditions: 20 or 40 mg/kg, IP QD for 6d; tumors isolated 4h after last dose
Chain of FGFR2-PHGDH (P21802 458-767 limits assumed, one chain of several): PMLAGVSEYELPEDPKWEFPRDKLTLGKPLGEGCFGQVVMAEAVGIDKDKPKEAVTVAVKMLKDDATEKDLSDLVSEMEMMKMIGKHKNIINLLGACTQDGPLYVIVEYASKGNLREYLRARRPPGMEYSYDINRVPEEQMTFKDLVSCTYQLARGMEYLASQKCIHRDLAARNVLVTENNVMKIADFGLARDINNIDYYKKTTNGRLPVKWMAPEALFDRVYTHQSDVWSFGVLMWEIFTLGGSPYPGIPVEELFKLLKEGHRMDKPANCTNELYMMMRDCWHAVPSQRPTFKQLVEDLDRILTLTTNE
Method in brief: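 Mice bearing CCLP1-FGFR2-PHGDH xenografts began dosing once tumours reached ~200 mm3. Test compound was given at 20 or 40 mg/kg IP once daily for 6 d to assess in vivo degradation and signaling.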

[5] = read-out: FGFR2 IC50, BGJ398-VHL based degraders

Structure (SMILES): CCN1CCN(c2ccc(Nc3cc(N(C)C(=O)Nc4c(Cl)c(OC)cc(OC)c4Cl)ncn3)cc2)CC1 [BGJ398, reference compound]
- Rescue of DGY-09-192 induced FGFR2 degradation by pretreatment (FGFR2 [1]; 2h pretreatment then DGY-09-192 for 4h): rescued FGFR2 degradation

Structure (SMILES): COc1cc(OC)c(Cl)c(NC(=O)N(C)c2cc(Nc3ccc(N4CCN(CC(=O)NCCCCCOc5cccc6c5C(=O)N(C5CCC(=O)NC5=O)C6=O)CC4)cc3)ncn2)c1Cl (stereo not drawn) [DGY-09-073]
- pIC50 (FGFR2 [2]; read-out: FGFR2 IC50, BGJ398-IMiDs based degraders): 7.48

Structure (SMILES): COc1cc(OC)c(Cl)c(NC(=O)N(C)c2cc(Nc3ccc(N4CCN(CC(=O)N[C@H](C(=O)N5C[C@H](O)C[C@H]5C(=O)N[C@@H](C)c5ccc(-c6scnc6C)cc5)C(C)(C)C)CC4)cc3)ncn2)c1Cl [DGY-09-192]
- pIC50 (ICC13–7 cells): 7.40
- Effect on FGFR3 protein levels (FGFR3): minimal effects
- Dmax of FGFR1 degradation (FGFR1; 16h): 85%
- DC50 (FGFR1; read-out: DC50 of FGFR1 degradation, 16h): 4.35 nM
- Inhibition of FGFR isoforms (all FGFR isoforms): equally potent inhibitor for all FGFR isoforms
- Degradation of FGFR2-OPTN fusion protein (FGFR2-OPTN fusion): dose-dependent degradation
- Suppression of downstream FGFR2 signaling (phosphorylation of FRS2 or ERK) [3]: durably suppressed
- Effect on FGFR4 protein levels (FGFR4): minimal effects
- Proteome-wide degradation selectivity (Kelly cells): high selectivity for FGFR1 and FGFR2 with PDE6D as an off-target
- Degradation of FGFR2-PHGDH fusion protein (FGFR2-PHGDH fusion): dose-dependent degradation
- pIC50 (FGFR2 [2]; [5]): 7.47
- AUClast ([4]; ip 3 mg/kg): 7.33 µM·h
- CL ([4]; ip 3 mg/kg): 6.84 mL/min/kg
- Cmax ([4]; ip 3 mg/kg): 1490 nM
- T1/2 ([4]; ip 3 mg/kg): 4.25 h
- Tmax ([4]; ip 3 mg/kg): 1.33 h
- AUClast ([4]; iv 1 mg/kg): 2.94 µM·h
- CL ([4]; iv 1 mg/kg): 5.58 mL/min/kg
- Cmax ([4]; iv 1 mg/kg): 1600 nM
- T1/2 ([4]; iv 1 mg/kg): 5.45 h
- Tmax ([4]; iv 1 mg/kg): 0.08 h
- Vss ([4]; iv 1 mg/kg): 1.41 L/kg
- oral bioavailability ([4]; oral 10 mg/kg): negligible
- AUClast ([4]; po 10 mg/kg): 0.07 µM·h
- CL ([4]; po 10 mg/kg): 1550.77 mL/min/kg
- Cmax ([4]; po 10 mg/kg): 10 nM
- Fpo ([4]; po 10 mg/kg): 0.2
- T1/2 ([4]; po 10 mg/kg): 5.10 h
- Tmax ([4]; po 10 mg/kg): 1.67 h
- clearance ([4]; via IV and IP administration): low clearance
- half-life (T1/2) ([4]; via IV and IP administration): 5 h
- pIC50 (CCLP1 cells): 7.77
- pIC50 (CCLP-FP cells): 8.10
- FGFR2-PHGDH protein levels in tumor (FGFR2-PHGDH): reduction
- phosphorylation of downstream markers FRS2 and ERK1/2 in tumor (FGFR2-PHGDH): reduction
- Concentration at which hook effect is observed (FGFR2 [1]; 6h dose titration): above 5 µM
- Dmax of FGFR2 degradation (FGFR2 [1]; 6h treatment): 74%
- Degradation of full length FGFR2 protein (FGFR2 [1]; 24h treatment at 1 µM): most potent degradation
- Time to significant FGFR2 degradation (FGFR2 [1]; time course): ≤ 4 h

Structure (SMILES): COc1cc(OC)c(Cl)c(NC(=O)N(C)c2cc(Nc3ccc(N4CCN(CC(=O)NCCCCCSC(C)(C)C(NC(C)=O)C(=O)N5CC(O)CC5C(=O)NC(C)c5ccc(-c6scnc6C)cc5)CC4)cc3)ncn2)c1Cl (stereo not drawn) [DGY-11-122]
- pIC50 (FGFR2 [2]; [5]): 7.37

Structure (SMILES): COc1cc(OC)c(Cl)c(NC(=O)N(C)c2cc(Nc3ccc(N4CCN(CC(=O)NCCCCCOc5cc(-c6scnc6C)ccc5[C@H](C)NC(=O)[C@@H]5C[C@@H](O)CN5C(=O)[C@@H](NC(C)=O)C(C)(C)C)CC4)cc3)ncn2)c1Cl [DGY-11-123]
- pIC50 (FGFR2 [2]; [5]): 7.23

Structure (SMILES): COc1cc(OC)c(Cl)c(NC(=O)N(C)c2cc(Nc3ccc(N4CCN(CC(=O)NCCC(=O)N[C@H](C(=O)N5C[C@H](O)C[C@H]5C(=O)N[C@@H](C)c5ccc(-c6scnc6C)cc5)C(C)(C)C)CC4)cc3)ncn2)c1Cl [NJH-05-043]
- pIC50 (FGFR2 [2]; [5]): 7.52

Structure (SMILES): COc1cc(OC)c(Cl)c(NC(=O)N(C)c2cc(Nc3ccc(N4CCN(C(=O)NCCOCCC(=O)NC(C(=O)N5CC(O)CC5C(=O)NC(C)c5ccc(-c6scnc6C)cc5)C(C)(C)C)CC4)cc3)ncn2)c1Cl (stereo not drawn) [NJH-05-044]
- pIC50 (FGFR2 [2]; [5]): 7.48

Structure (SMILES): COc1cc(OC)c(Cl)c(NC(=O)N(C)c2cc(Nc3ccc(N4CCN(CCCCCC(=O)N[C@H](C(=O)N5C[C@H](O)C[C@H]5C(=O)N[C@@H](C)c5ccc(-c6scnc6C)cc5)C(C)(C)C)CC4)cc3)ncn2)c1Cl [NJH-05-123]
- pIC50 (FGFR2 [2]; [5]): 7.80

Structure (SMILES): COc1cc(OC)c(Cl)c(NC(=O)N(C)c2cc(Nc3ccc(N4CCN(CCCC(=O)N[C@H](C(=O)N5C[C@H](O)C[C@H]5C(=O)N[C@@H](C)c5ccc(-c6scnc6C)cc5)C(C)(C)C)CC4)cc3)ncn2)c1Cl [NJH-05–132]
- pIC50 (FGFR2 [2]; [5]): 8.00

Structure (SMILES): COc1cc(OC)c(Cl)c(NC(=O)N(C)c2cc(Nc3ccc(N4CCN(CCC(=O)N[C@H](C(=O)N5C[C@H](O)C[C@H]5C(=O)N[C@@H](C)c5ccc(-c6scnc6C)cc5)C(C)(C)C)CC4)cc3)ncn2)c1Cl [NJH-05–166]
- pIC50 (FGFR2 [2]; [5]): 7.52
